SENP6 block: blocks the human protease SENP6; Q9GZR1; Recombinant SENP6 catalytic domain, aminoluciferin luminescence; inhibition, % at 10 µM; 1.8% of 330,000 active; AID 2599;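 active = inhibition above about 50% at the single tested dose, limit read from the data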
SENP1 FRET inh: SENP1 (human) catalytic domain inhibition. recombinant SENP1 catalytic domain, CyPet-SUMO1-YPet FRET cleavage. inhibition, % at 10 µM. AID 624204. Q9P0U3. 0.21% of 360,000 active;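 active = inhibition at least 30% at 10 µM, raw YFP signal under a set limit, fluorescence ratio 0.5 to 1.5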
Target sequence (Q9P0U3 419-644 limits assumed): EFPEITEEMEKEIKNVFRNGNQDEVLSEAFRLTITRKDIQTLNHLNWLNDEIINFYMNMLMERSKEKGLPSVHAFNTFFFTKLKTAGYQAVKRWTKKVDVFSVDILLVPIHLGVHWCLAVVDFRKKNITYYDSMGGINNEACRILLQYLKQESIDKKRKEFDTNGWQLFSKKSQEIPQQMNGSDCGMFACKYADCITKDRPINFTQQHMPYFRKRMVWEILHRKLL
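Assay system: hSENP1 catalytic domain, recombinant. Amount: SENP1 enzyme, 20 pM final. Schedule: 50 min reaction, RT, dark. Technique: FRET, CFP and YFP emission. Control set: no-enzyme wells low, DMSO-plus-enzyme wells high control.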
SENP8 block-1: SENP8 (human) protease inhibition; Q96LD8; recombinant SENP8, Nedd8 substrate fluorescence; inhibition, % at 20 µM; 0.64% of 360,000 active; in the data active = inhibition mostly above about 40%, no sharp cut-off; inactive = mostly below about 27%
HSP90 inh: HSP90 refolding inhibition in rabbit reticulocyte lysate; luciferase refolding luminescence, 3 h; inhibition, % at 5.6 µM; 0.91% of 290,000 active; AID 1789;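 active = inhibition above the screen-wide mean plus 3 SD, computed separately per campaign, cut at about 16% in these data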;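 note: inhibitors lower the luminescence because luciferase stays unfolded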
SENP7 block: SENP7 protease inhibition; recombinant SENP7, Z-RLRGG-aminoluciferin luminescence, 40 min; 1.5% of 330,000 active; AID 434973; Q9BQF6; inhibition, % at 5 µM;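 active = inhibition above about 50% at the single test dose, limit read from the data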
SENP8 block-2: SENP8 protease inhibition | 1.2% of 330,000 active | purified SENP8, Z-RLRGG-aminoluciferin cleavage, luminescence | Q96LD8 | inhibition, % at 10 µM; in the data active = inhibition above about 50%
SENP8 conf: confirmation of human SENP8 protease inhibitors; inhibition, % at 12.5 µM; Recombinant SENP8, Z-RLRGG-aminoluciferin luminescence, 60 min; AID 488912; 40% of 6,200 active; shares compounds with SENP7 block;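 active = mean inhibition across replicates above about 50%, limit read from the data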
SENP6 confirm: confirmation of human SENP6 protease inhibitors. 58% of 6,200 active. recombinant SENP6, Z-RLRGG-aminoluciferin luminescence. AID 488915. inhibition, % at 12.5 µM. shares compounds with SENP7 block
SENP7 confirm: confirmation of human SENP7 protease inhibitors | shares compounds with SENP7 block | recombinant SENP7, Z-RLRGG-aminoluciferin luminescence, 40 min | inhibition, % at 12.5 µM | 69% of 6,200 active
Casp3 SENP sel: selectivity test for SENP inhibitors: human caspase-3 inhibition | shares compounds with SENP7 block | purified caspase-3, Z-DEVD-aminoluciferin luminescence, 60 min | inhibition, % at 12.5 µM | 60% of 6,200 active | AID 488918;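 active = mean inhibition above about 50%, limit read from the data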
Target sequence (P42574 28-227 limits assumed): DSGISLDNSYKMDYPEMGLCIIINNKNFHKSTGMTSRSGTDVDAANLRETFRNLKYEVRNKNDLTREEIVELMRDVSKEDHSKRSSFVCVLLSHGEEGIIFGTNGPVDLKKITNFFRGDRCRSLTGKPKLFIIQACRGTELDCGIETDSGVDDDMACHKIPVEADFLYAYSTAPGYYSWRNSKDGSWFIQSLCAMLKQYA
SENP luc ctr: luminescence interference (SENP counter-screen); shares compounds with SENP7 block; inhibition, % at 12.5 µM; 39% of 6,200 active; AID 488919; Pre-incubated SENP8/Z-RLRGG-aminoluciferin, luciferase luminescence interference;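 active = mean inhibition above about 50% when retested at one dose, limit read from the data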
Of the large screens only hits and unclear results are named; the others gave an inactive call (follow-up assays come after a bar, where shown). Sampled rows, rich in hits. Any-hit rate of the full collection: about 2.9%.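 Rule for the calls, unless noted: active = mean inhibition above about 50% in the one-dose retest (limit read from the data); inactive = the rest.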

Cc1ccc(C(=O)CC(=O)c2ccccc2)cc1	SENP6 block 75, SENP7 block 66, SENP8 block-2 70 | SENP8 conf inactive | SENP6 confirm 66 | SENP7 confirm 91 | Casp3 SENP sel 50 | SENP luc ctr inactive
Cc1nc2ccccc2c(=O)n1-c1ccc(F)c(NS(=O)(=O)c2ccccc2F)c1	none (no result: HSP90 inh)
COc1ccc(-c2cc(C(=O)N3CCCCCC3)no2)cc1	SENP6 block 57 | SENP8 conf inactive | SENP6 confirm 50 | SENP7 confirm 83 | Casp3 SENP sel 56 | SENP luc ctr inactive
CCS(=O)(=O)N1CCN(c2ccc([N+](=O)[O-])c(NCc3ccccc3)c2)CC1	none
Clc1cccc(-c2ccc(-c3nc4ccccn4c3NCc3ccccc3)cc2)c1	SENP7 block 53.4, SENP8 block-2 64.8 (no result: HSP90 inh) | SENP8 conf inactive | SENP6 confirm inactive | SENP7 confirm 71.1 | Casp3 SENP sel inactive | SENP luc ctr inactive
Cc1cc(NC(=O)c2ccc(NC(=O)c3cccs3)cc2)no1	none
Cc1ccccc1C(=O)Nc1ccc(Br)cn1	SENP6 block 59, SENP7 block 51 | SENP8 conf inactive | SENP6 confirm inactive | SENP7 confirm 79 | Casp3 SENP sel 63 | SENP luc ctr inactive
CC(=O)N1CCN(C2=Nc3cccc4cccc2c34)CC1	SENP6 block 81.3, SENP8 block-2 67.4 | SENP8 conf inactive | SENP6 confirm inactive | SENP7 confirm inactive | Casp3 SENP sel inactive | SENP luc ctr inactive
CCOC(=O)N1CCN(C2=Nc3cccc4cccc2c34)CC1	SENP6 block 75.4 | SENP8 conf inactive | SENP6 confirm inactive | SENP7 confirm inactive | Casp3 SENP sel inactive | SENP luc ctr inactive
Cc1ccc(S(=O)(=O)N2CCOCC2)cc1NC(=O)COC(=O)c1cnc(Cl)c(Cl)c1	none (no result: HSP90 inh)
CN(C)S(=O)(=O)c1cccc(-c2cn3cc(Cl)ccc3n2)c1	none
CC1CCN(C2=C(NS(=O)(=O)c3ccccc3)C(=O)c3ccccc3C2=O)CC1	none
CN1CCN(S(=O)(=O)c2ccc(N(C)Cc3c(F)cccc3Cl)nc2)CC1	none (no result: HSP90 inh)
CC(C)C(=O)N1CCN(c2ccccc2NC(=O)c2ccco2)CC1	SENP6 block 103 | SENP8 conf inactive | SENP6 confirm inactive | SENP7 confirm inactive | Casp3 SENP sel inactive | SENP luc ctr inactive
COc1ccccc1NS(=O)(=O)c1cccc(-n2c(O)c(C=Nc3ccccc3C(=O)O)c3ccccc3c2=O)c1	SENP6 block 52 | SENP8 conf inactive | SENP6 confirm inactive | SENP7 confirm inactive | Casp3 SENP sel inactive | SENP luc ctr inactive
Cc1oc2ccc(OCc3ccc(F)cc3)cc2c1C(=O)O	SENP6 block 55.1 | SENP8 conf inactive | SENP6 confirm inactive | SENP7 confirm 73.2 | Casp3 SENP sel 61.8 | SENP luc ctr 61.2
O=C(OCC(=O)N1CCC(Cc2ccccc2)CC1)c1cc(Br)ccc1O	none (no result: HSP90 inh)
COc1ccc(CNC(=O)Nc2nc(C(N)c3ccccc3)cs2)cc1 (stereo not drawn)	none (no result: SENP6 block, HSP90 inh, SENP7 block, SENP8 block-2)
COc1ccc(-c2cc(C(=O)N3CCCCCC3)c3ccccc3n2)cc1	none (no result: HSP90 inh)
Cc1ccc(/C(N)=N/OC(=O)c2ccc3ccccc3c2)cc1	none
O=C(O)COc1ccc(-c2nccc(-c3ccccn3)n2)cc1	none
O=C(COC(=O)c1ccc(F)cc1)NC1CC1	none (no result: HSP90 inh)

High-throughput results from PubChem.
